In ChEMBL document CHEMBL1139997, “Structural basis for the activity of the RSK-specific inhibitor, SL0101” (Bioorg Med Chem, 2007):
Each block holds one compound with its values, some of them ahead of it. The source made the active and inactive calls. The calls are words filed in the database; no cut-off is given here.

Assays:
[1] = Inhibition of RSK expressed in SF9 cells; set-up: species or system Homo sapiens
MCF7 [2] = assay: Antiproliferative activity against human MCF7 cells at 100 uM after 48 hrs; format: functional
How it was run: (§1)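 MCF-7 or MCF-10A cells were seeded at 5000 per well in ATCC-recommended medium. After 24 h the medium was replaced with medium containing compound or vehicle. Viability was read 48 h later by luminescent cell-viability reagent. Results are fold proliferation as % of vehicle-treated cells, mean of n = 2 in quadruplicate ± SD. EC50 was obtained by best-fit curve analysis.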

Homo sapiens = organism: Homo sapiens; assay: Inhibition of RSK activity at 75 uM
MCF7 [3] = assay: Antiproliferative activity against human MCF7 cells at 75 uM after 48 hrs; format: functional, cell-based; how it was run: as §1
[4] = Growth inhibition of human MCF10A cells at 75 uM 48 hrs; format: cell-based, MCF-10A; how it was run: as §1
MCF7 [5] = assay: Inhibition of RSK mediated mitogen-induced p140 phosphorylation in MCF7 cells pretreated at 75 uM; format: cell-based; conditions: Homo sapiens
How it was run: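 MCF-7 cells were seeded at 3×10^5 per well and serum-starved 24 h. They were pre-incubated with inhibitor or vehicle (2 h per legend; methods state 4 h), then given 500 nM PMA or vehicle for 20 min. Cells were lysed in boiling SDS buffer without DTT, and lysates were normalized for total protein before immunoblotting for phospho-p140.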

MCF7 [6] = assay: Antiproliferative activity against human MCF7 cells after 48 hrs; format: functional, cell-based; how it was run: as §1
[7] = Antiproliferative activity against human MCF10A cells up to 200 uM after 48 hrs; format: cell-based; conditions: mcf-10a; how it was run: as §1
MCF7 [8] = assay: Antiproliferative activity against human MCF7 cells at >100 uM after 48 hrs; format: functional, cell-based; how it was run: as §1
MCF7 [9] = assay: Antiproliferative activity against human MCF7 cells at 15 uM; format: functional; how it was run: as §1
[10] = Antiproliferative activity against human MCF10A cells at 15 uM; format: cell-based; conditions: mcf-10a; how it was run: as §1
[11] = Inhibition of RSK expressed in SF9 cells at 10 uM; conditions: Homo sapiens

- IC50 [1]: 24.6 µM
SMILES: CC(=O)O[C@@H]1[C@@H](OC(C)=O)[C@@H](O)[C@H](Oc2c(-c3ccc(O)cc3)oc3cc(O)ccc3c2=O)O[C@H]1C
- Activity (MCF7 [2]): 50%

- IC50 [1]: 1.56 µM
- Activity (Homo sapiens): Active
SMILES: CC(=O)O[C@@H]1[C@@H](OC(C)=O)[C@@H](O)[C@H](Oc2c(-c3ccc(O)cc3)oc3cccc(O)c3c2=O)O[C@H]1C
- Activity (MCF7 [3]): Active
- inhibition at 48 h, 75 µM [4]: 25%
- Activity (MCF7 [5]): Active

- IC50 [1]: 0.129 µM
SMILES: CCO[C@@H]1[C@@H](OCC)[C@@H](O)[C@H](Oc2c(-c3ccc(O)cc3)oc3cc(O)cc(O)c3c2=O)O[C@H]1C

SMILES: COc1ccc(-c2oc3cc(OC)cc(OC)c3c(=O)c2O[C@@H]2O[C@@H](C)[C@H](OC(C)=O)[C@@H](OC(C)=O)[C@H]2O)cc1
- Activity ([1]; Homo sapiens): inactive

- IC50 [1]: 13.2 µM
- Activity (Homo sapiens): Active
SMILES: CC(=O)O[C@@H]1[C@@H](OC(C)=O)[C@@H](O)[C@H](Oc2c(-c3ccccc3)oc3cccc(O)c3c2=O)O[C@H]1C
- Activity (MCF7 [3]): Active
- inhibition at 48 h, 75 µM [4]: 25%
- inhibition (MCF7 [5]): 50%

- IC50 [1]: 4.37 µM
SMILES: C[C@@H]1O[C@@H](Oc2c(-c3ccc(O)cc3)oc3cc(O)cc(O)c3c2=O)[C@H](O)[C@H](O)[C@H]1O [AFZELIN]
- Activity (MCF7 [6]): inactive

SMILES: CC(=O)O[C@@H]1[C@@H](OC(C)=O)[C@@H](O)[C@H](Oc2c(-c3ccc(O)cc3)oc3cc(O)cc(O)c3c2=O)O[C@H]1C
- Activity [7]: Not Active
- Activity (MCF7 [8]): Active

SMILES: CC(=O)Oc1ccc(-c2oc3cc(OC(C)=O)cc(OC(C)=O)c3c(=O)c2O[C@@H]2O[C@@H](C)[C@H](OC(C)=O)[C@@H](OC(C)=O)[C@H]2OC(C)=O)cc1
- Activity (MCF7 [9]): 50%
- Activity [10]: Not Active
- inhibition [11]: 50%
